How the values were obtained:
[1] = system: Mus musculus; assay: Antiradiation activity in ip dosed whole-body gamma-irradiated mouse assessed as increase in mouse survival rate compound administered 15 mins prior irradiation; type: functional; settings: light or radiation study
Method in brief: (§1)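 Mice were dosed ip or po with compound in water, or in physiological saline containing 0.3% methylcellulose and 0.1% Tween 80, usually at pH 5–7. Dosing came 15, 30 or 60 min before whole-body ¹³⁷Cs γ irradiation (141.5 rd/min; 849 rd for most compounds). The dose reported is the lowest giving the highest survival rate. Read-out was % survival at 30 days.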

[2] = system: Mus musculus; assay: Antiradiation activity in ip dosed whole-body gamma-irradiated mouse assessed as mouse survival compound administered 15 mins prior irradiation measured after 30 days relative to control; type: functional; method in brief: as §1
[3] = Toxicity ip dosed whole-body gamma-irradiated mouse compound administered 15 mins prior irradiation; type: organism-based; settings: in vivo
[4] = system: Mus musculus; assay: Protective index, ratio of LD50 for mouse to ED50 for antiradiation activity in ip dosed whole-body gamma-irradiated mouse
Method in brief: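 After ip dosing and whole-body ¹³⁷Cs γ irradiation (141.5 rd/min), ED50 (dose for 50% survival) was estimated from log dose-probit survival plots. Protective index was approximated as approx LD50 (mg/kg) × 1.5 / ED50 (mg/kg).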

[5] = Toxicity po dosed whole-body gamma-irradiated mouse compound administered 30 mins prior irradiation; type: organism-based; settings: in vivo
[6] = system: Mus musculus; assay: Antiradiation activity in po dosed whole-body gamma-irradiated mouse assessed as increase in mouse survival rate compound administered 30 mins prior irradiation; type: functional; settings: light or radiation study, read-out: MED; method in brief: as §1
[7] = system: Mus musculus; assay: Antiradiation activity in po dosed whole-body gamma-irradiated mouse assessed as mouse survival compound administered 30 mins prior irradiation measured after 30 days relative to control; type: functional; method in brief: as §1
[8] = system: Mus musculus; assay: Antiradiation activity in ip dosed whole-body gamma-irradiated mouse assessed as increase in mouse survival rate compound administered 30 mins prior irradiation; type: functional; settings: light or radiation study, read-out: MED; method in brief: as §1
[9] = system: Mus musculus; assay: Antiradiation activity in ip dosed whole-body gamma-irradiated mouse assessed as mouse survival compound administered 30 mins prior irradiation measured after 30 days relative to control; type: functional; method in brief: as §1
[10] = Toxicity ip dosed whole-body gamma-irradiated mouse compound administered 30 mins prior irradiation; type: organism-based; settings: in vivo

SMILES | ED50 [1] | minimal effective dose ([1]; read-out: MED) | Survival [2] | LD50 at 0.25 h [3] | PI [4] | LD50 at 0.5 h [5] | minimal effective dose [6] | Survival [7] | minimal effective dose [8] | Survival [9] | LD50 at 0.5 h [10]
Cl.NCCCC[C@H](N)CS | 10 mg/kg | 25 mg/kg | 80% | 88 mg/kg | 13 | 450 mg/kg | 75 mg/kg | 50% | – | – | –
Br.NCC(N)CS (stereo unspecified) | – | – | – | – | – | – | – | – | 200 mg/kg | 20% | 800 mg/kg
